# Results: the RNAGym collection of RNA variant scans (doi:10.1126/science.aae0568)
# Fewer inactive variants are shown than the library holds.
# B1: tRNA (parent)
# chain: GUUCCGUUGGCGUAAUGGUAACGCGUCUCCCUCCUAAGGAGAAGACUGCGGGUUCGAGUCCCGUACGGAACG
# Variants of: B1
# Test: yeast fitness relative to wild type (ratio to wild type); higher = fitter; tRNA-Arg(CCU), competitive growth, 37 C, YPD
# In short: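 The tRNA-Arg(CCU) gene variants were made by chemical synthesis with a 3% per-site mutation rate at 69 sites and inserted at the native genomic locus of Saccharomyces cerevisiae. After pooling, the strains were competed in YPD at 37°C for 24 hours in six parallel replicates. Gene amplicons from the start population and each end population were read by 100-nucleotide paired-end sequencing, and Darwinian fitness relative to wild type was taken from genotype frequency changes. Genotypes needed ≥ 100 starting reads, and estimates < 0.5 were set to 0.5.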
row,Variant,yeast fitness
1,U7A C22A C24U A36U,≤ 0.5
2,U7A C22A C29A G44C,≤ 0.5
3,U7A C22A C30U C61U G67A G68U,≤ 0.5
4,U7A C22A G52A G58A,≤ 0.5
5,U7A C22G,0.669
6,U7A C22G A57G,≤ 0.5
7,U7A C22G A57U,≤ 0.5
8,U7A C22G C24G U28C G56A A65U,≤ 0.5
9,U7A C22G G38C C60U,≤ 0.5
10,U7A C22U U26C A40G A43U C49A,≤ 0.5
11,U7A C22U U54C C66U G68C A69U,0.567
12,U7A C24G A69U,≤ 0.5
13,U7A C24G C29G C30U A40C,0.96
14,U7A C24G C29G C30U A40C G68C,0.663
15,U7A C24G C33U G41C,≤ 0.5
16,U7A C24U,0.669
17,U7A C24U A69U,≤ 0.5
18,U7A C24U C30U C31G A57G,≤ 0.5
19,U7A C24U C33A A65U,0.58
20,U7A C24U C33A G50A A65C,≤ 0.5
21,U7A C24U U54C A69U,≤ 0.5
22,U7A C27A A65U,0.603
23,U7A C27A C29G C30G G51A,0.535
24,U7A C27A C29G C30G U47A A70G,≤ 0.5

row,Variant,yeast fitness
1,U7A C27A G50C C60U A70C,≤ 0.5
2,U7A C27A G67A,≤ 0.5
3,U7A C27A U28C C49A,0.622
4,U7A C27G C33A A36G G58A C66U,≤ 0.5
5,U7A C27U A69U,0.691
6,U7A C27U C30A A69U,≤ 0.5
7,U7A C27U C30G G38C C49U A65G,0.664
8,U7A C27U C46G,0.691
9,U7A C27U C66A,≤ 0.5
10,U7A C27U G52C,0.583
11,U7A C27U U32C,0.575
12,U7A C29A G50C,≤ 0.5
13,U7A C29A G58A C61G,0.604
14,U7A C29A G58A C61G G63A A70U,0.526
15,U7A C29G A36C G67A,≤ 0.5
16,U7A C29G A36G,≤ 0.5
17,U7A C29G A70U,≤ 0.5
18,U7A C29G C46G,≤ 0.5
19,U7A C29G C46G G58A,≤ 0.5
20,U7A C29G G38A G44A C46U C62G,≤ 0.5
21,U7A C29G G67U,≤ 0.5
22,U7A C29G U32C G38A,≤ 0.5
23,U7A C29G U64C,≤ 0.5
24,U7A C29U,0.67

row,Variant,yeast fitness
1,U7A C29U A37C U53A C55U C60A,≤ 0.5
2,U7A C29U C33U U54A,≤ 0.5
3,U7A C29U C34A G50C A65C,≤ 0.5
4,U7A C30A A70U,0.601
5,U7A C30A C31G A43U U54G C62G,≤ 0.5
6,U7A C30G A43C A57U G58A,≤ 0.5
7,U7A C30U,0.614
8,U7A C30U A65C,0.633
9,U7A C30U C46U C49U,≤ 0.5
10,U7A C30U C66U,≤ 0.5
11,U7A C30U G50C,≤ 0.5
12,U7A C31A G39C G56C,≤ 0.5
13,U7A C31G,0.78
14,U7A C31G A70U,≤ 0.5
15,U7A C31G G51A U64A C66U G68C,≤ 0.5
16,U7A C31G G63A,≤ 0.5
17,U7A C31G U64A C66U G68C,≤ 0.5
18,U7A C31G U64A C66U G68C A69G,≤ 0.5
19,U7A C33A A45C C49U,≤ 0.5
20,U7A C33A C46U G63U,0.574
21,U7A C33G,0.59
22,U7A C33G C60G G63A,≤ 0.5
23,U7A C33U,0.592
24,U7A C34A,0.662

row,Variant,yeast fitness
1,U7A C34A A42C G58A,≤ 0.5
2,U7A C34A C46U,≤ 0.5
3,U7A C34G A40C A57U,≤ 0.5
4,U7A C34G C62A,0.696
5,U7A C34U C55G,≤ 0.5
6,U7A C46G,0.787
7,U7A C46G A65C,0.848
8,U7A C46G A65U,0.686
9,U7A C46G A69C,0.607
10,U7A C46G G51A A65C,≤ 0.5
11,U7A C49A,0.634
12,U7A C49A G56A,0.594
13,U7A C49G,0.779
14,U7A C49G C66A,≤ 0.5
15,U7A C49G G50C C62U,≤ 0.5
16,U7A C49U C62G,0.603
17,U7A C49U U59C C62G,≤ 0.5
18,U7A C55G,≤ 0.5
19,U7A C55U A65G,≤ 0.5
20,U7A C55U G67C,≤ 0.5
21,U7A C60G,0.561
22,U7A C60G A69G,0.588
23,U7A C60G G67C,≤ 0.5
24,U7A C60U,0.652

row,Variant,yeast fitness
1,U7A C61G,0.563
2,U7A C62U,0.888
3,U7A C66G,0.62
4,U7A G9A U13A A70U,≤ 0.5
5,U7A G9A U13A G56A,0.535
6,U7A G9A U13G G56A,≤ 0.5
7,U7A G9C C30U C34G,≤ 0.5
8,U7A G9C C30U C34G A37G G68C,≤ 0.5
9,U7A G9C G10A C30U C34G G68C,≤ 0.5
10,U7A G9C G17C A40U A65C,≤ 0.5
11,U7A G9C G17C A43U G48A,≤ 0.5
12,U7A G9C G17C C46A G68C,≤ 0.5
13,U7A G9C G17C C49U C62G,≤ 0.5
14,U7A G9C G17C C61U G68C,≤ 0.5
15,U7A G9C G17C G48A,0.525
16,U7A G9C G17C G48A C60U,≤ 0.5
17,U7A G9C G17C G48A C62A,≤ 0.5
18,U7A G9C G17C G48A C66U,≤ 0.5
19,U7A G9C G17C G48A G67A,≤ 0.5
20,U7A G9C G17C G48A G67U,≤ 0.5
21,U7A G9C G17C G48A U54A,≤ 0.5
22,U7A G9C G17C G50A,≤ 0.5
23,U7A G10A A15U A43G G50A,0.53
24,U7A G10A A15U C46A,≤ 0.5

row,Variant,yeast fitness
1,U7A G10A A15U G56A A69U,≤ 0.5
2,U7A G10A A20C C29A C61U C66U,≤ 0.5
3,U7A G10A A20C C29A G63A A70C,≤ 0.5
4,U7A G10A A20C C29A U54A C55U,≤ 0.5
5,U7A G10A A20C C29A U64C,≤ 0.5
6,U7A G10A A40G C60U,≤ 0.5
7,U7A G10A C27A C30G G41C,≤ 0.5
8,U7A G10A C30A A43C,≤ 0.5
9,U7A G10A C31G,≤ 0.5
10,U7A G10A C33A A36C,≤ 0.5
11,U7A G10A C33A A36C A69C,≤ 0.5
12,U7A G10A C33A A36C A70U,≤ 0.5
13,U7A G10A C33A A36C C61U C66U,≤ 0.5
14,U7A G10A C33A A36C G50U,≤ 0.5
15,U7A G10A C33A A36C G67C,≤ 0.5
16,U7A G10A G41C A42U C46A C61G,0.561
17,U7A G10C A40G U53A G63A,≤ 0.5
18,U7A G10C A57U,≤ 0.5
19,U7A G10C C22U C27G G50U C66U,≤ 0.5
20,U7A G10C C22U C27G G67A,≤ 0.5
21,U7A G10C C27G U32A G56C,≤ 0.5
22,U7A G10C C30G C34U,≤ 0.5
23,U7A G10C G17A C22U C27G,≤ 0.5
24,U7A G10C G52A U54C C60G,0.518

row,Variant,yeast fitness
1,U7A G10C U26C C27G U32A,≤ 0.5
2,U7A G12A A20G G23A U26G,≤ 0.5
3,U7A G12A C24U G25C A42U,≤ 0.5
4,U7A G12A C34G C62U G68C,≤ 0.5
5,U7A G12C A14G A21C C24U G38A U54C C66A,≤ 0.5
6,U7A G12C C27G C31A C46A G56C,0.587
7,U7A G12C C34U,≤ 0.5
8,U7A G12C U54G,0.673
9,U7A G17A G23A A45C U47A G50A,≤ 0.5
10,U7A G17A U32C,≤ 0.5
11,U7A G17C A37G C49A,≤ 0.5
12,U7A G17C C24G C29A,≤ 0.5
13,U7A G17C C24G C29A G48C,≤ 0.5
14,U7A G18A A36C U47A G68A,0.508
15,U7A G18A C33A G38C,≤ 0.5
16,U7A G18A U19G C62A,0.633
17,U7A G18C A70U,0.662
18,U7A G18C C27A C31G A43G,≤ 0.5
19,U7A G18C C27G G38A,≤ 0.5
20,U7A G18C U35C A70U,≤ 0.5
21,U7A G18U C31U C49G,≤ 0.5
22,U7A G23A,0.722
23,U7A G23A A43U,≤ 0.5
